According to ChEMBL document CHEMBL1127378, “Influence of lipophilicity on the biological activity of cyclic pseudopeptide NK-2 receptor antagonists” (J Med Chem, 1994):
Where a SMILES comes first, the peptide text is derived from it. [ ]: non-standard residue; d: D form. Cha = N[C@@H](CC1CCCCC1)C(=O)O; βAla = NCCC(=O)O

What was measured:
Substance-K receptor [1] = target: T1, Substance-K receptor (Mesocricetus auratus, UniProt P51144); assay: Tested for antagonist activity at NK-2 tachykinin receptors in hamster trachea; type: functional; details: for Kb: read-out: pA2 (converted)
T1 sequence (P51144 whole entry): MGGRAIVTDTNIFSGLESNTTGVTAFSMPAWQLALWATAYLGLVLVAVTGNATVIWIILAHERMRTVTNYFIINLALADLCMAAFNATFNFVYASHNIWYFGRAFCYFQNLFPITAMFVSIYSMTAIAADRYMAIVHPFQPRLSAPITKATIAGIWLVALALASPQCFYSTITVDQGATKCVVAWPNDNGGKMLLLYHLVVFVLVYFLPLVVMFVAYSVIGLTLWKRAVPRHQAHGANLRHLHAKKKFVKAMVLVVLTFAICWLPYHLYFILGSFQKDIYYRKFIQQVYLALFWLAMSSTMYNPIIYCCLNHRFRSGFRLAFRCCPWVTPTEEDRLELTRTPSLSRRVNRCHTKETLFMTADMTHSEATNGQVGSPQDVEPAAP
Summary of the method: (§1)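 Isolated tissues from male New Zealand rabbits (2.5-3 kg) or male Syrian golden hamsters (90-130 g). Endothelium-denuded pulmonary artery strips (rabbit) or tracheal rings (hamster) were used for isometric tension in oxygenated (96% O2/4% CO2) Krebs. Thiorphan, captopril and bestatin were added 15 min before agonist. Cumulative NKA curves were repeated after 15 min antagonist incubation, with one concentration per experiment and at least three concentrations. pA2 came from constrained Schild plots (≥9 experiments).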

Substance-K receptor [2] = target: T2, Substance-K receptor (Oryctolagus cuniculus, UniProt P79218); assay: Antagonist activity at NK-2 tachykinin receptors in rabbit pulmonary artery; type: functional; details: for Kb: read-out: pA2 (converted); summary of the method: as §1
T2 sequence (P79218 whole entry): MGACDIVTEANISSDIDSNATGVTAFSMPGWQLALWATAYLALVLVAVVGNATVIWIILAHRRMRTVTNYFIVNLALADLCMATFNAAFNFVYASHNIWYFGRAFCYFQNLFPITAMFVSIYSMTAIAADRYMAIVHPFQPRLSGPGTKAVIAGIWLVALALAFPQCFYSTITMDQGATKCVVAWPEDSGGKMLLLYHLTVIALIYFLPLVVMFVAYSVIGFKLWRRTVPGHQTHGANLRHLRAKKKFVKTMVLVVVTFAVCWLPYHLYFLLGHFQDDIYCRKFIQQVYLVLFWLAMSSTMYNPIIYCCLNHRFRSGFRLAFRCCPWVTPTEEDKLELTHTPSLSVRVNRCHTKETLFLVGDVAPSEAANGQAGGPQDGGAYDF

[3] = Tested for capacity factors by reversed phase HPLC (C18, solvent system 1)
Substance-K receptor [4] = target: T2, Substance-K receptor; assay: Tested for antagonist activity at NK-2 tachykinin receptors in rabbit pulmonary artery; details: read-out: pA2 (converted)
[5] = target: T3, Substance-K receptor (Oryctolagus cuniculus) (UniProt P79218); details: filed as agonist
T3 sequence (whole entry): T2 sequence (P79218 whole entry)

[6] = target: T3, Substance-K receptor (Oryctolagus cuniculus)

Compound	Kb (Substance-K receptor [1]) [nM]	Kb (Substance-K receptor [2]) [nM]	k' [3]	further results
CC(C)C[C@@H]1CN[C@@H](CCCCNC(=O)OCc2ccccc2)C(=O)N[C@@H](CCC(N)=O)C(=O)N[C@@H](Cc2c[nH]c3ccccc23)C(=O)N[C@@H](Cc2ccccc2)C(=O)NCCC(=O)N1	6.76	129		
CC(C)C[C@@H]1CN[C@@H](CCCCNC(=O)OCc2ccccc2)C(=O)N[C@H](CCC(N)=O)C(=O)N[C@@H](Cc2c[nH]c3ccccc23)C(=O)N[C@H](Cc2ccccc2)C(=O)NCCC(=O)N1			11.9	
CC(C)C[C@@H]1NC(=O)CCNC(=O)[C@H](Cc2ccccc2)NC(=O)[C@H](Cc2c[nH]c3ccccc23)NC(=O)[C@H](CCC(N)=O)NC(=O)[C@H](CC2CCCCC2)NC1=O (cyclo([Cha]QWF[βAla]L))	31.6	1450		
CC(C)C[C@@H]1CN[C@@H](Cc2ccccc2)C(=O)N[C@H](CCC(N)=O)C(=O)N[C@@H](Cc2c[nH]c3ccccc23)C(=O)N[C@H](Cc2ccccc2)C(=O)NCCC(=O)N1			10.5	
CC(C)C[C@@H]1CN(C)[C@@H](CC2CCCCC2)C(=O)N[C@H](CCC(N)=O)C(=O)N[C@@H](Cc2c[nH]c3ccccc23)C(=O)N[C@H](Cc2ccccc2)C(=O)NCCC(=O)N1			13.1	
CC(C)C[C@@H]1CN[C@@H](Cc2ccc3ccccc3c2)C(=O)N[C@@H](CCC(N)=O)C(=O)N[C@@H](Cc2c[nH]c3ccccc23)C(=O)N[C@@H](Cc2ccccc2)C(=O)NCCC(=O)N1				pA2 (Substance-K receptor [1]): 8.79; pA2 (Substance-K receptor [2]): 7.37
CC(C)C[C@@H]1CN[C@@H](Cc2ccc3ccccc3c2)C(=O)N[C@H](CCC(N)=O)C(=O)N[C@@H](Cc2c[nH]c3ccccc23)C(=O)N[C@H](Cc2ccccc2)C(=O)NCCC(=O)N1			12	
CC(C)C[C@@H]1CN[C@@H](CC2CCCCC2)C(=O)N[C@@H](CCC(N)=O)C(=O)N[C@@H](Cc2c[nH]c3ccccc23)C(=O)N[C@@H](Cc2ccccc2)C(=O)NCCC(=O)N1	0.871			Kb (Substance-K receptor [4]): 38.9 nM
CC(C)C[C@@H]1CN[C@@H](CCC(=O)NCc2ccccc2)C(=O)N[C@@H](CCC(N)=O)C(=O)N[C@@H](Cc2c[nH]c3ccccc23)C(=O)N[C@@H](Cc2ccccc2)C(=O)NCCC(=O)N1	0.55	15.5		
CC(C)C[C@@H]1CN(C)[C@@H](CC2CCCCC2)C(=O)N[C@@H](CCC(N)=O)C(=O)N[C@@H](Cc2c[nH]c3ccccc23)C(=O)N[C@@H](Cc2ccccc2)C(=O)NCCC(=O)N1	3.8	117		
CC(C)C[C@@H]1CN[C@@H](CCC(=O)NCc2ccccc2)C(=O)N[C@H](CCC(N)=O)C(=O)N[C@@H](Cc2c[nH]c3ccccc23)C(=O)N[C@H](Cc2ccccc2)C(=O)NCCC(=O)N1			11.1	

More lines, main results first:

Kb (Substance-K receptor [1]) [nM]	Kb (Substance-K receptor [2]) [nM]	k' [3]	Compound	further results
309			CC(C)C[C@@H]1CN[C@@H](CCCCN)C(=O)N[C@@H](CCC(N)=O)C(=O)N[C@@H](Cc2c[nH]c3ccccc23)C(=O)N[C@@H](Cc2ccccc2)C(=O)NCCC(=O)N1	
15.8	112		CC(C)C[C@@H]1CN[C@@H](CC(C)C)C(=O)N[C@@H](CCC(N)=O)C(=O)N[C@@H](Cc2c[nH]c3ccccc23)C(=O)N[C@@H](Cc2ccccc2)C(=O)NCCC(=O)N1	
67.6	1070		CC(C)C[C@@H]1CN[C@@H](CC(=O)O)C(=O)N[C@@H](CCC(N)=O)C(=O)N[C@@H](Cc2c[nH]c3ccccc23)C(=O)N[C@@H](Cc2ccccc2)C(=O)NCCC(=O)N1	
12.9	224		CSCC[C@@H]1NC[C@@H](CC(C)C)NC(=O)CCNC(=O)[C@H](Cc2ccccc2)NC(=O)[C@H](Cc2c[nH]c3ccccc23)NC(=O)[C@H](CCC(N)=O)NC1=O	
110	692		CC(C)C[C@@H]1CN[C@@H](CC(N)=O)C(=O)N[C@@H](CCC(N)=O)C(=O)N[C@@H](Cc2c[nH]c3ccccc23)C(=O)N[C@@H](Cc2ccccc2)C(=O)NCCC(=O)N1	
		7.7	CC(C)C[C@@H]1CN[C@@H](CC(N)=O)C(=O)N[C@H](CCC(N)=O)C(=O)N[C@@H](Cc2c[nH]c3ccccc23)C(=O)N[C@H](Cc2ccccc2)C(=O)NCCC(=O)N1	
		9.6	CSCC[C@@H]1NC[C@@H](CC(C)C)NC(=O)CCNC(=O)[C@@H](Cc2ccccc2)NC(=O)[C@H](Cc2c[nH]c3ccccc23)NC(=O)[C@@H](CCC(N)=O)NC1=O	
18.6	79.4		CC(C)C[C@@H]1CN[C@@H](Cc2ccccc2)C(=O)N[C@@H](CCC(N)=O)C(=O)N[C@@H](Cc2c[nH]c3ccccc23)C(=O)N[C@@H](Cc2ccccc2)C(=O)NCCC(=O)N1	
		6.8	CC(C)C[C@@H]1CN[C@@H](CCCCN)C(=O)N[C@H](CCC(N)=O)C(=O)N[C@@H](Cc2c[nH]c3ccccc23)C(=O)N[C@H](Cc2ccccc2)C(=O)NCCC(=O)N1	pA2 [5]: Agonist; pD2 [6]: 5.96
		11.6	CC(C)C[C@@H]1CN[C@@H](CC2CCCCC2)C(=O)N[C@H](CCC(N)=O)C(=O)N[C@@H](Cc2c[nH]c3ccccc23)C(=O)N[C@H](Cc2ccccc2)C(=O)NCCC(=O)N1	
		9.9	CC(C)C[C@@H]1CN[C@@H](CC(C)C)C(=O)N[C@H](CCC(N)=O)C(=O)N[C@@H](Cc2c[nH]c3ccccc23)C(=O)N[C@H](Cc2ccccc2)C(=O)NCCC(=O)N1	
		7.9	CC(C)C[C@@H]1CN[C@@H](CC(=O)O)C(=O)N[C@H](CCC(N)=O)C(=O)N[C@@H](Cc2c[nH]c3ccccc23)C(=O)N[C@H](Cc2ccccc2)C(=O)NCCC(=O)N1	
